Laboratory results: ChEMBL document CHEMBL1136923, “Highly potent, orally available anti-inflammatory broad-spectrum chemokine inhibitors” (J Med Chem, 2009)

Columns and labels:
Mus musculus [1] = test: Antiinflammatory activity in sc dosed mouse assessed as inhibition of LPS-induced TNFalpha upregulation measured 2 hrs after LPS challenge relative to control; type: functional
How it was run: (§1)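 Murine sublethal LPS endotoxemia screen. LPS is injected intraperitoneally and serum TNF-α is measured 2 h later as the end point. Compound is given subcutaneously or orally in a vehicle of 0.6% DMSO plus 1% carboxymethylcellulose (final concentrations) in sterile water. Values are % relative to control.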

Mus musculus [2] = test: Antiinflammatory activity in mouse assessed as inhibition of LPS-induced TNFalpha upregulation at 0.000216 mg, po measured 2 hrs after LPS challenge; type: functional
How it was run: (§2)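 Murine sublethal endotoxemia: LPS given intraperitoneally, serum TNF-α measured 2 h after LPS injection. Compound vehicle 0.6% DMSO plus 1% carboxymethylcellulose (final concentrations) in sterile water.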

Mus musculus [3] = test: Antiinflammatory activity in mouse assessed as inhibition of LPS-induced TNFalpha upregulation at 0.00216 mg, sc measured 2 hrs after LPS challenge; type: functional
How it was run: (§3)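 Murine sublethal endotoxemia: LPS given intraperitoneally, with serum TNF-α measured 2 h after the LPS injection as the end point. Compound was given subcutaneously or orally. Vehicle was 0.6% DMSO and 1% carboxymethylcellulose (final concentrations) in sterile water. Effect is reported as % relative to control.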

Mus musculus [4] = test: Antiinflammatory activity in mouse assessed as inhibition of LPS-induced TNFalpha upregulation at 0.000864 mg, po measured 2 hrs after LPS challenge; type: functional; how it was run: as §3
Mus musculus [5] = test: Antiinflammatory activity in mouse assessed as inhibition of LPS-induced TNFalpha upregulation at 0.065 mg, po measured 2 hrs after LPS challenge; type: functional; how it was run: as §3
Mus musculus [6] = test: Antiinflammatory activity in mouse assessed as inhibition of LPS-induced TNFalpha upregulation at 0.000216 mg, sc measured 2 hrs after LPS challenge; type: functional; how it was run: as §2
Mus musculus [7] = test: Antiinflammatory activity in mouse assessed as inhibition of LPS-induced TNFalpha upregulation at 830 pg, sc measured 2 hrs after LPS challenge; type: functional; how it was run: as §1
[8] = Half life in Sprague-Dawley rat at 1 mg/kg, iv administered as single dose; type: ADME, organism-based; parameters: dose 1 mg/kg, route intravenous; conditions: in vivo
How it was run: (§4)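 Male Sprague-Dawley rats, three per compound, receive a single intravenous dose in 5% DMSO in 0.9% saline. Food and water are given ad libitum. Plasma is taken at 5, 15, 30, 60, 120, 180, 240 and 480 min. Drug is measured by LC/MS/MS after extraction with 0.1% formic acid in acetonitrile. The curve is back-extrapolated to time zero assuming an initial volume of 0.26 L/kg.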

Mus musculus [9] = test: Antiinflammatory activity in mouse assessed as inhibition of LPS-induced TNFalpha upregulation at 0.0216 ug, po measured 2 hrs after LPS challenge; type: functional; how it was run: as §3
[10] = target: C-C chemokine receptor type 2 (Homo sapiens) (UniProt P41597); test: Antagonist activity at CCR2 in human THP1 cells assessed as inhibition of CCL2-induced chemotaxis at 100 nM after 2 hrs by microtiter format trans-well migration assay; type: functional, cell-based; conditions: THP-1
How it was run: (§5)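 Microtiter trans-well migration assay in Gey's balanced salt solution with 1 mg/mL endotoxin-free BSA, no fetal calf serum. Migration ran 2 h at 37 °C. Compounds dissolved in DMSO and added to both top and bottom compartments, final DMSO 1%.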

Mus musculus [11] = test: Antiinflammatory activity in po dosed mouse assessed as inhibition of LPS-induced TNFalpha upregulation measured 2 hrs after LPS challenge; type: functional
[12] = target: C-C chemokine receptor type 2 (Homo sapiens) (UniProt P41597); test: Antagonist activity at CCR2 in human THP1 cells assessed as inhibition of CCL2-induced chemotaxis at 10 nM after 2 hrs by microtiter format trans-well migration assay; type: functional, cell-based; conditions: THP-1; how it was run: as §5
Mus musculus [13] = test: Antiinflammatory activity in mouse assessed as inhibition of LPS-induced TNFalpha upregulation at 0.0216 mg, sc measured 2 hrs after LPS challenge; type: functional; how it was run: as §3
Mus musculus [14] = test: Antiinflammatory activity in mouse assessed as inhibition of LPS-induced TNFalpha upregulation at 0.078 ug, po measured 2 hrs after LPS challenge; type: functional; how it was run: as §3
Rattus norvegicus [15] = test: Plasma concentration in Sprague-Dawley rat at 3 mg/kg, po administered as single dose; type: ADME, organism-based; parameters: dose 3 mg/kg, route oral; conditions: in vivo
How it was run: (§6)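 Male Sprague-Dawley rats, three per compound, receive a single oral dose by gavage in 1% carboxymethylcellulose in 0.9% saline, with food and water ad libitum. Plasma is sampled from 5 to 480 min and drug is quantified by positive-mode LC/MS/MS after acetonitrile/formic acid extraction. The lower limit of quantitation is about 2 ng/mL. Exposure is AUC(0→t) by the linear/log trapezoidal rule, and F is oral fractional bioavailability.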

Rattus norvegicus [16] = test: AUC (0 to t) in Sprague-Dawley rat at 1 mg/kg, iv administered as single dose; type: ADME, organism-based, Plasma; parameters: dose 1 mg/kg, route intravenous; conditions: in vivo
How it was run: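 Male Sprague-Dawley rats, three per compound per route, single dose. IV vehicle 5% DMSO in 0.9% saline; oral gavage vehicle 1% carboxymethylcellulose in 0.9% saline; fed ad libitum. Plasma taken 5–480 min post-dose, extracted with 0.1% formic acid in acetonitrile, quantified by LC/MS/MS (positive mode). AUC(0–t) by linear/log trapezoidal rule; IV curve back-extrapolated assuming initial volume 0.26 L/kg.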

[17] = Fractional bioavailability in Sprague-Dawley rat at 3 mg/kg, po administered as single dose; type: ADME, organism-based; conditions: in vivo; how it was run: as §6
[18] = target: C-C chemokine receptor type 2 (Homo sapiens) (UniProt P41597); test: Antagonist activity at CCR2 in human THP1 cells assessed as inhibition of CCL2-induced chemotaxis at 0.1 nM after 2 hrs by microtiter format trans-well migration assay; type: functional, cell-based; conditions: THP-1; how it was run: as §5
[19] = target: C-C chemokine receptor type 2 (Homo sapiens) (UniProt P41597); test: Antagonist activity at CCR2 in human THP1 cells assessed as inhibition of CCL2-induced chemotaxis at 1000 nM after 2 hrs by microtiter format trans-well migration assay; type: functional, cell-based; conditions: THP-1; how it was run: as §5
Mus musculus [20] = test: Antiinflammatory activity in po dosed mouse assessed as inhibition of LPS-induced TNFalpha upregulation measured 2 hrs after LPS challenge relative to control; type: functional; how it was run: as §1
Mus musculus [21] = test: Antiinflammatory activity in mouse assessed as inhibition of LPS-induced TNFalpha upregulation at 0.00312 ug, po measured 2 hrs after LPS challenge; type: functional; how it was run: as §3
Mus musculus [22] = test: Antiinflammatory activity in mouse assessed as inhibition of LPS-induced TNFalpha upregulation at 0.0216 mg, po measured 2 hrs after LPS challenge; type: functional; how it was run: as §3
[23] = target: C-C chemokine receptor type 2 (Homo sapiens) (UniProt P41597); test: Antagonist activity at CCR2 in human THP1 cells assessed as inhibition of CCL2-induced chemotaxis at 1 nM after 2 hrs by microtiter format trans-well migration assay; type: functional, cell-based; conditions: THP-1; how it was run: as §5
Mus musculus [24] = test: Antiinflammatory activity in mouse assessed as inhibition of LPS-induced TNFalpha upregulation at 0.216 mg, sc measured 2 hrs after LPS challenge; type: functional; how it was run: as §3
[25] = target: C-C chemokine receptor type 2 (Homo sapiens) (UniProt P41597); test: Antagonist activity at CCR2 in human THP1 cells assessed as inhibition of CCL2-induced chemotaxis after 2 hrs by microtiter format trans-well migration assay; type: functional, cell-based; conditions: THP-1; how it was run: as §5
Mus musculus [26] = test: Antiinflammatory activity in mouse assessed as inhibition of LPS-induced TNFalpha upregulation at 0.0065 mg, po measured 2 hrs after LPS challenge; type: functional; how it was run: as §3
Mus musculus [27] = test: Antiinflammatory activity in mouse assessed as inhibition of LPS-induced TNFalpha upregulation at 0.0216 ug, sc measured 2 hrs after LPS challenge; type: functional; how it was run: as §3
Mus musculus [28] = test: Antiinflammatory activity in mouse assessed as inhibition of LPS-induced TNFalpha upregulation at 624 pg, po measured 2 hrs after LPS challenge; type: functional; how it was run: as §1
Mus musculus [29] = test: Antiinflammatory activity in sc dosed mouse assessed as inhibition of LPS-induced TNFalpha upregulation measured 2 hrs after LPS challenge; type: functional
[30] = Volume of distribution at steady state in Sprague-Dawley rat at 1 mg/kg, iv administered as single dose; type: ADME, organism-based; parameters: dose 1 mg/kg, route intravenous; conditions: in vivo, read-out: Vdss; how it was run: as §4
Mus musculus [31] = test: Antiinflammatory activity in mouse assessed as inhibition of LPS-induced TNFalpha upregulation at 0.216 mg, po measured 2 hrs after LPS challenge; type: functional; how it was run: as §3
[32] = target: C-C chemokine receptor type 2 (Homo sapiens) (UniProt P41597); test: Antagonist activity at CCR2 in human THP1 cells assessed as inhibition of CCL2-induced chemotaxis at 0.01 nM after 2 hrs by microtiter format trans-well migration assay; type: functional, cell-based; conditions: THP-1; how it was run: as §5

Sequence of C-C chemokine receptor type 2 (Homo sapiens) (P41597 whole entry, looked up): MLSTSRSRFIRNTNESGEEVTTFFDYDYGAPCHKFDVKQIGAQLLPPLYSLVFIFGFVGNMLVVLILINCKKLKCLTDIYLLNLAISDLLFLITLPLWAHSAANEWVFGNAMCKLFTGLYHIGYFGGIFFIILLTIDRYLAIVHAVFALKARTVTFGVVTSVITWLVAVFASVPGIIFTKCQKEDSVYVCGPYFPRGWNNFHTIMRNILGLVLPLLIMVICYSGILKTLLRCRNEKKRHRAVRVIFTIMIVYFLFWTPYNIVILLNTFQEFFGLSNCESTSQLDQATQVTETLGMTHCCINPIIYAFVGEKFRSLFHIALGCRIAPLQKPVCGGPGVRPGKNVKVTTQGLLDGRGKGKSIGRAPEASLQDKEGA

O=C1NCCCC[C@@H]1NC(=O)C12CC3CC(CC(C3)C1)C2
inhibition (INH) (Mus musculus [1]): 90%
inhibition (INH) (Mus musculus [2]): 76%
inhibition (INH) (Mus musculus [3]): 71%
inhibition (INH) (Mus musculus [4]): 78%
inhibition (INH) (Mus musculus [5]): 83%
inhibition (INH) (Mus musculus [6]): 56%
inhibition (INH) (Mus musculus [7]): -12%
half-life [8]: 16 min
inhibition (INH) (Mus musculus [9]): 60%
inhibition [10]: 98%
ED50 (Mus musculus [11]): 0.5 µg/kg
inhibition [12]: 100%
inhibition (INH) (Mus musculus [13]): 89%
inhibition (INH) (Mus musculus [14]): 59%
Cp (Rattus norvegicus [15]): < 2 ng/mL
AUC (Rattus norvegicus [16]): 477 ng·min/mL
bioavailability [17]: < 1%
inhibition [18]: 11%
inhibition [19]: 100%
inhibition (INH) (Mus musculus [20]): 90%
inhibition (INH) (Mus musculus [21]): 30%
inhibition (INH) (Mus musculus [22]): 75%
inhibition [23]: 99%
inhibition (INH) (Mus musculus [24]): 89%
ED50 [25]: 0.09 nM
inhibition (INH) (Mus musculus [26]): 71%
inhibition (INH) (Mus musculus [27]): 29%
inhibition (INH) (Mus musculus [28]): 8%
ED50 (Mus musculus [29]): 2 µg/kg
Vd [30]: 0.8 L/kg
inhibition (INH) (Mus musculus [31]): 91%

CC(C)CCC(C)(C)C(=O)N[C@H]1CCCCNC1=O
ED50 [25]: 0.08 nM

CCCCCCCCCCC(C)(C)C(=O)N[C@@H]1CCCCNC1=O
inhibition [10]: 101%
inhibition [12]: 69%
inhibition [32]: 5%
inhibition [18]: 20%
inhibition [19]: 98.5%
inhibition [23]: 36%
ED50 [25]: 4.5 nM

O=C(N[C@H]1CCCCNC1=O)C1CCCCC1
ED50 [25]: 0.5 nM

CCCCCC1CCC(C(=O)N[C@H]2CCCCNC2=O)CC1 (stereo partly specified)
ED50 [25]: 5 nM

O=C1NCCCC[C@H]1NC(=O)C12CC3CC(CC(C3)C1)C2
inhibition [10]: 101%
inhibition [12]: 98%
inhibition [32]: 26%
inhibition [18]: 14%
inhibition [19]: 100%
inhibition [23]: 46%
ED50 [25]: 0.44 nM

CC(CCl)(CCl)C(=O)N[C@H]1CCCCNC1=O
ED50 [25]: 9 nM

C=CCC(C)(C)C(=O)N[C@H]1CCCCNC1=O
ED50 [25]: 1 nM

CCCCCCCCCCCC(=O)N[C@H]1CCCCNC1=O
ED50 [25]: 15 nM

O=C(CC12CC3CC(CC(C3)C1)C2)N[C@H]1CCCCNC1=O
ED50 [25]: 0.8 nM

CCCCCCCCC/C=C(\C)C(=O)N[C@H]1CCCCNC1=O
ED50 [25]: 10 nM

CCCCCCCCCC(C)(C)CC(=O)N[C@H]1CCCCNC1=O
ED50 [25]: 4 nM

CCCCCCCCCCC(C)C(=O)N[C@H]1CCCCNC1=O (mixture of isomers; form 2)
ED50 [25]: 3 nM

O=C(N[C@H]1CCCCNC1=O)C1=CCCCC1
ED50 [25]: 0.8 nM

CCCCCCCCCCC(C)C(=O)N[C@H]1CCCCNC1=O (mixture of isomers; form 1)
ED50 [25]: 3 nM

CC(C)=CCC(C)(C)C(=O)N[C@H]1CCCCNC1=O
ED50 [25]: 0.2 nM

CCC(C)(C)C(=O)N[C@H]1CCCCNC1=O
ED50 [25]: 0.07 nM

CCCCCC12CCC(C(=O)N[C@H]3CCCCNC3=O)(CC1)CC2
ED50 [25]: 7 nM

CCCC(C)(C)C(=O)N[C@H]1CCCCNC1=O
ED50 [25]: 0.5 nM
